# Hep lipid drop: hepatic lipid droplet formation modulation. inhibition, % at 6.5 µM. AML12 mouse hepatocytes, oleate lipid droplets, BODIPY imaging. AID 1656. 240,000 tested, 0.4% active;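 active means lipid droplet intensity inhibited by at least 50%, with more than 500 cells counted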
#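 Assay system: AML12 mouse liver cells | Compound: 6.5 µM single-point dosing | Schedule: Overnight exposure | Technique: Fluorescence imaging, 20x objective, two fields per well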
# PREPL inh: inhibits the human prolyl oligopeptidase-like enzyme. Q4J6C6. recombinant PREPL, fluorescence polarization activity-based probe. inhibition, % at 5.96 µM. 320,000 tested, 0.68% active. AID 2751; in the data active means inhibition above about 43%;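 further: 0% = enzyme with DMSO and 100% = wells lacking enzyme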
# m5-HT2A agonist: mouse HTR2A agonism via beta-arrestin recruitment. P35363. CHO-K1 mHTR2A beta-arrestin complementation, luminescence; percent of 30 µM serotonin response. activation, % at 7.6 µM. 360,000 tested, 0.66% active;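 active means activation above a run cutoff, the mean activation of all tested compounds plus 3 SD, cut at about 14% in these data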;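 further: 0% = plate median of compound wells and 100% = 30 µM serotonin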
# NTR1 ag: activates human neurotensin receptor 1; P30989; NTR1-U2OS beta-arrestin-GFP spot imaging, agonist mode; 330,000 tested, 0.17% active; activation, % at 20 µM;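 active means activation at or above 40% of the spot to cytoplasm intensity ratio, with at least 20 cells analyzed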;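 further: 0% = DMSO without peptide and 100% = 100 nM NTR1 peptide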
# Target sequence (P30989 whole entry, looked up): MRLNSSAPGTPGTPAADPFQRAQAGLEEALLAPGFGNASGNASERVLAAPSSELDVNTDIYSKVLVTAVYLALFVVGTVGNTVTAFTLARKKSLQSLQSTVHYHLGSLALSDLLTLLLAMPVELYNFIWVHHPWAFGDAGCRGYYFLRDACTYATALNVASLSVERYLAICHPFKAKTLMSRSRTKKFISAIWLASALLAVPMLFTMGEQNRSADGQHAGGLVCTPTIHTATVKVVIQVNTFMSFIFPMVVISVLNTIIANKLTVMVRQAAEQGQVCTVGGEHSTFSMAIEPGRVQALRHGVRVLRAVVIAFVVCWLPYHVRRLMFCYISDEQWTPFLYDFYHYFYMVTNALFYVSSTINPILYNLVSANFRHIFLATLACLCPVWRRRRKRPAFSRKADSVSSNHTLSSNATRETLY
# MC4R ag barr: agonists of human melanocortin 4 receptor (MC4R) beta-arrestin; P32245; U2OS MC4R beta-arrestin complementation, luminescence; percent of melanotan II response, DMSO zero; activation, % at 8.9 µM; 360,000 tested, 0.98% active;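 active means activation above a per-plate cutoff, the mean activation of sample wells on that plate plus 3 SD, cut at about 8% in these data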
# MC4R antagonist: antagonists of human melanocortin 4 receptor (MC4R); P32245; MC4R-expressing cells, MTII-stimulated cAMP, LANCE TR-FRET; inhibition, % at 6.5 µM; 360,000 tested, 0.48% active;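 active means inhibition above its plate's cutoff, the mean of tested wells on that plate plus 3 SD, cut at about 29% in these data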;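 further: 0% = Melanotan II alone and 100% = Melanotan II plus saturating MCL0020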
#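 System: U2OS cells stably expressing human melanocortin 4 receptor (MC4R). Reagent: Melanotan II challenge after compound preincubation. Doses: 6.5 µM. Times: 30-min compound, 1-h challenge, 1-h detection, room temperature. Measured by: TR-FRET with Eu-cAMP and labeled anti-cAMP, 671 nm. Replicates: singlicate.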
# cAMP nonselect: U2OS forskolin cAMP inhibition counter-screen; shares compounds with MC4R antagonist; parental U2OS, LANCE TR-FRET; inhibition, % at 6.5 µM; 1,600 tested, 26% active; AID 602193;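 active means mean inhibition over triplicates above the low-control well mean plus 3 SD, set per campaign, cut at about 13% in these data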;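 further: signal is single emission at 671 nm which falls as cellular cAMP rises; 0% = forskolin-stimulated wells and 100% = buffer without forskolin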
# MC4R cAMP antag: human MC4R cAMP antagonism confirmation; shares compounds with MC4R antagonist; 1,600 tested, 27% active; MC4R-expressing cells, MTII-stimulated cAMP, TR-FRET; inhibition, % at 6.5 µM; in the data active means inhibition above about 29%;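 further: 0% = agonist stimulated wells alone and 100% = agonist stimulated wells plus saturating reference antagonist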
# An asterisk follows results filed as active; · = not tested or not shown; + = active, no number. Most compounds without a hit are left out; they make up all but 2.7% or so of the library.
SMILES,Hep lipid drop,PREPL inh,m5-HT2A agonist,NTR1 ag,MC4R ag barr,MC4R antagonist,cAMP nonselect,MC4R cAMP antag
CCN(CC)CCNC(=O)c1cc(-c2ccc(Br)s2)nc2ccccc12,·,-91,-6,2,5,33*,7,-9
CCC1(c2ccccc2)NC(=O)N(CC#N)C1=O (configuration not stated),-9,-1,-1,0,-1,29*,4,6
CC(C)C(=O)N[C@@H]1c2ccccc2CC[C@@H]1O,·,·,2,0,0,7,·,·
O=C(NCCC1CCCCN1S(=O)(=O)c1ccccc1)C(=O)Nc1ccc(F)cc1F (configuration not stated),·,17,-2,1,0,-1,·,·
COC(=O)c1ccc2c(=O)[nH]c(CCl)nc2c1,-1,-5,0,0,-1,30*,5,7
CNc1nc(N)c(C(=O)C23CC4CC(CC(C4)C2)C3)s1,-4,3,3,3,0,0,·,·
COc1ccc(CSc2nnc3[nH]c(=O)cc(N)n23)cc1,1,5,4,0,2,-8,·,·
CN1CCC(Oc2ccccc2Sc2ccc(C(F)(F)F)cc2)CC1,-42,9,-5,2,-3,33*,1,31*
CC(=O)c1cccc(NC(=S)NC(=O)c2ccccc2Cl)c1,1,3,-2,0,-1,30*,2,7
CCOCc1nc(N)nc(N)c1-c1cccc(Cl)c1,·,·,-3,·,-1,31*,-1,0
C[C@@H]1CC[C@H]2C(=O)N3[C@@H](CC[C@@H](C)[C@@H]3c3ccc(Br)cc3)C(=O)N2[C@H]1c1ccc(Br)cc1,-2,5,4,13,-1,17,·,·
CCc1cccc(N(C(=O)c2csnn2)C(C(=O)NC(C)(C)C)c2ccccn2)c1 (configuration not stated),0,-6,3,-1,2,1,·,·
O=C(Nc1cccc([N+](=O)[O-])c1)Nc1cccc([N+](=O)[O-])c1,-9,28,1,4,1,34*,11,14
O=C(NCC(=O)N1CCN(S(=O)(=O)/C=C/c2ccccc2)CC1)c1ccc(Cl)cc1,-9,-6,7,2,4,31*,1,-7
Cc1cccc(C)c1N1CCN(c2n[nH]c(N)n2)CC1,-14,-2,-1,1,-1,13,·,·
CCOC(=O)CS(=O)(=O)c1nc(-c2ccc(F)cc2)cc(C(F)(F)F)n1,-9,-13,-8,-2,-3,32*,13,-1
O=C(/C=C/c1cccs1)N1CCC2(CC1)Oc1ccc(Cl)cc1C(=O)C21CC(c2cccnc2)=NO1 (configuration not stated),30,8,4,-2,-1,29*,-3,19
Cc1cccc(-c2cc(NC=O)c3ncc(-c4cccc(C(=O)N(C)C)c4)n3c2)c1,·,·,-1,·,2,-10,·,·
CS(=O)(=O)c1ccc(C(=O)OCC(=O)NCc2cccs2)cc1[N+](=O)[O-],·,27,5,39,-2,47*,22*,18
COC(=O)CSc1ccc(C#N)c(SCC(=O)OC)c1,·,7,0,-1,-1,35*,17*,21
COc1ccccc1-c1nc(C#N)c(NCCCn2ccnc2)o1,-1,5,4,1,-1,10,·,·
CSc1nnc(N2C(=O)C(O)=C(C(=O)c3ccc(C)o3)C2c2ccc(C)cc2)s1 (configuration not stated),-10,4,-2,1,-3,+,52*,88*
O=C(COC(=O)c1ccc(O)cc1)NCC1COc2ccccc2O1 (configuration not stated),·,-9,-4,-1,-4,-9,·,·
CC(C)(C)c1ccccc1NC(=O)Nc1nc(C(N)c2ccccc2)cs1 (configuration not stated),·,·,-5,·,0,5,·,·
COC(=O)c1ccn(CSc2c(F)c(F)cc(F)c2F)n1,·,-12,8,1,-1,9,·,·
SMILES,Hep lipid drop,PREPL inh,m5-HT2A agonist,NTR1 ag,MC4R ag barr,MC4R antagonist,cAMP nonselect,MC4R cAMP antag
COc1ccc(Br)cc1/C=C/C(=O)NC(=S)Nc1ccc(Cl)c(C(=O)O)c1,1,-40,-1,2,-3,30*,1,0
COC(=O)[C@H](CC(C)C)NC(=O)N1CCC(C)CC1,-2,6,-4,-1,-1,33*,5,4
O=C(NCCc1nc2ccccc2[nH]1)c1ccco1,·,0,-3,2,-1,10,·,·
COc1ccc(C(=O)COC(=O)CNC(=O)c2cc(OC)cc(OC)c2)cc1,2,2,-1,0,0,17,·,·
CC(=O)c1cn(CC(=O)NCc2ccc3c(c2)OCO3)c2ccccc12,-3,-21,-2,2,-2,31*,2,2
Cc1ccc(NC(=O)Cn2c(O)c(N=NC(N)=S)c3ccccc32)cc1,-7,9,-2,19,6,-13,·,·
COc1ccc(-c2cc(C(=O)N(C)CC(=O)Nc3cccc(F)c3)c3ccccc3n2)cc1OC,·,·,7,·,-1,30*,1,1
O=S(=O)(NCc1ccccn1)c1ccc(Cl)s1,3,-1,0,0,0,1,·,·
Cc1ccc(F)cc1NC(=O)COC(=O)C1CC2CCCC(C1)C2=O (configuration not stated),·,·,-2,·,0,9,·,·
CCOC(=O)C1=C(C)C2C3C(=O)N(c4ccccc4C)C(=O)C3C1(C)C1C(=O)N(c3ccccc3C)C(=O)C21 (configuration not stated),-2,13,-1,0,-1,31*,0,-13
COc1ccc(NC(=O)COC(=O)C2CC(=O)N(c3ccc(C)cc3)C2)cc1 (configuration not stated),·,-2,3,-1,1,42*,-1,-3
CCOc1c(O)ccc(C2NC(=O)NC(C)=C2C(=O)OC)c1[N+](=O)[O-] (configuration not stated),0,-5,-3,0,-3,30*,-4,-11
CCN1CCN(c2cc(C)c3cc(NC(=O)CCC(=O)Nc4ccc(OC)c(OC)c4)ccc3n2)CC1,-7,6,-1,1,1,-8,·,·
O=C(Nc1ccc(Cl)c(Cl)c1)N(CCCN1CCOCC1)Cc1cccs1,·,1,-1,-2,2,1,·,·
CCc1nn(CC(=O)N2CCN(CC)CC2)c(=O)c2cc3sccc3n12,-5,12,0,-3,-2,6,·,·
Nc1nc(Oc2ccc(F)cc2)c(Br)c(=O)[nH]1,0,-10,1,1,-1,-1,·,·
CCOc1cc(N2CCOCC2)c(OCC)cc1NCC(=O)N1CCN(Cc2ccccc2)CC1,1,20,-2,2,0,29*,1,1
COC(=O)c1ccc(NC(=O)CS(=O)(=O)Cc2ccccc2)cc1,·,-1,0,0,-1,-2,·,·
